Measurements of several laboratories.
Compare with care: the assays were run in different laboratories. pEC50, pIC50: −log10 of the molar value.
Observed: cell growth or viability

Structure (SMILES)	cell line	test	conditions	measurement	result
CC(C)[C@H](N)C(=O)N1CCC[C@H]1B(O)O	SKM-1	ATP luminescence	48 h	pIC50	7.36
N=C(CCl)NCCC[C@H](NC(=O)c1ccccc1)C(N)=O	U2OS	XTT	72 h	pEC50	< 3.70
Cc1ccc(NC(=O)c2ccc(CN3CCN(C)CC3)cc2)cc1Nc1nccc(-c2cccnc2)n1	HeLa	MTT	1 µM, 48 h	inhibition	11%
CC(C)C[C@H](NC(=O)[C@H](Cc1ccccc1)NC(=O)c1cnccn1)B(O)O	U2OS	ATP luminescence		pIC50	7.96
C[C@@H](NC(=O)[C@H](CCCCNC(=O)C(F)(F)F)NS(C)(=O)=O)C(=O)N[C@@H](CCCNC(=N)N)C(N)=O	HeLa	MTT	72 h	pEC50	4.12 to 4.28
N[C@@H](CC(=O)N1CCN(C(c2ccc(F)cc2)c2ccc(F)cc2)CC1)C(=O)N1Cc2ccccc2C1	HEL	ATP luminescence	48 h	pIC50	4.50
Cn1nnc2c(C(N)=O)ncn2c1=O	Hs746T			pEC50	< 3.00
O=C1Nc2ccccc2C1=NNc1nnc2n1N=C(c1ccccc1)CS2	Hs-578T	SRB	10 µM	inhibition	28%
COc1cc(-c2ccc(-c3ccc(C(=N)N)nc3)s2)cc(OC)c1OC	Hs-578T	SRB		GI50	2.59 µM
COc1cc(-c2ncn(/C=C\C(=O)OC(C)C)n2)cc(C(F)(F)F)c1	SKM-1		72 h	pIC50	7.10
COc1cccc(Oc2ccccc2NC(=O)CNC(=O)c2cccc3ccccc23)c1	Hs-578T	SRB	48 h	GI50	0.38 µM
CCCCCCCCCCCCNC(=S)NCCCC[C@H](NS(C)(=O)=O)C(=O)N[C@H](C)C(=O)N[C@@H](CCCNC(=N)N)C(=O)N1CCOCC1	HeLa	MTT	72 h	pEC50	3.90 to 4.05
NCCOc1cc(NC(=O)c2cc(OCc3ccc(F)cc3)cc(C(=O)Nc3cc(OCCN)c4ccccc4n3)n2)nc2ccccc12	U2OS	ATP luminescence	72 h	pIC50	5.25
COc1ccc(-c2ccc(-c3ccc(C(=N)N)nc3)s2)cc1Cl	Hs-578T	SRB		GI50	1.85 µM
CCCCCCCCCCCCNC(=O)NCCCC[C@H](NS(C)(=O)=O)C(=O)N[C@H](C)C(=O)N[C@@H](CCCNC(=N)N)C(N)=O	HeLa	MTT	72 h	pEC50	4.38 to 4.64
